In ChEMBL document CHEMBL1149538, “A high-throughput assay for O-GlcNAc transferase detects primary sequence preferences in peptide substrates” (Bioorg Med Chem Lett, 2007):
Where a SMILES comes first, the peptide text is derived from it.

T1: UDP-N-acetylglucosamine--peptide N-acetylglucosaminyltransferase 110 kDa subunit (Homo sapiens) (UniProt O15294)
T1 sequence (whole entry): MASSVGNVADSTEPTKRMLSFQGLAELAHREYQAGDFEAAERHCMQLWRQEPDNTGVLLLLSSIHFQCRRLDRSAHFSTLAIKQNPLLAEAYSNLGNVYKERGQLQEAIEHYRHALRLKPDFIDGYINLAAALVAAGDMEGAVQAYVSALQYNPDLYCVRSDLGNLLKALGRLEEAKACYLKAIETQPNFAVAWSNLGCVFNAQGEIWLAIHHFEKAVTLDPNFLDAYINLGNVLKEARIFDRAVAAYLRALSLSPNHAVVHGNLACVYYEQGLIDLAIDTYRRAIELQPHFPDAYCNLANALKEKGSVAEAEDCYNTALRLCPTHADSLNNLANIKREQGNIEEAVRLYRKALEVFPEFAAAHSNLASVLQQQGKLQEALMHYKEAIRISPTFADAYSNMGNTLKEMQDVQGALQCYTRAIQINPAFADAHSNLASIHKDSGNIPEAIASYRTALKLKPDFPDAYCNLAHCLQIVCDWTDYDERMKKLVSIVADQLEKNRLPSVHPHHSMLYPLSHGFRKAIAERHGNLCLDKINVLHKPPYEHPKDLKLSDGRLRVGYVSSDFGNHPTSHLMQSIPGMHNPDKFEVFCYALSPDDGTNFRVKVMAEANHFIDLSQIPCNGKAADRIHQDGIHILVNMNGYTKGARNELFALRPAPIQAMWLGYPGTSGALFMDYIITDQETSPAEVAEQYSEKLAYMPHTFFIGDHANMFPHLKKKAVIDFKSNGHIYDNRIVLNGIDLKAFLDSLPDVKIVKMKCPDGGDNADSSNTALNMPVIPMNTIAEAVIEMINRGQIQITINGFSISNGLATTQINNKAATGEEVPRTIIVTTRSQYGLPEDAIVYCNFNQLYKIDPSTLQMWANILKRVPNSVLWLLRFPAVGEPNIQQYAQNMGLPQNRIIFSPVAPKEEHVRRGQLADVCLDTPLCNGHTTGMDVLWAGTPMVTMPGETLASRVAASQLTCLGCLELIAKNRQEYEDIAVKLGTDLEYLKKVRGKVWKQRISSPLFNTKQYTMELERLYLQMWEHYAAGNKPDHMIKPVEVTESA


Tests used:
Conditions in all cases: BL21-DE3
[1] = molecular target: T1, UDP-N-acetylglucosamine--peptide N-acetylglucosaminyltransferase 110 kDa subunit (Homo sapiens); assay: Binding affinity to human OGT expressed in Escherichia coli […] cells assessed as alpha-FLAG-HRP activity relative to alpha-A-crystallin peptide by azido-ELISA
In short: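 Biotinylated peptides are reacted at saturating levels with Ni-column-purified human OGT from E. coli BL21(DE3), plus UDP-GlcNAz 62.5 μM, MgCl2 12.5 μM and β-mercaptoethanol 1 mM, for 4 h at 37 °C. Reactions are stopped with pH 4.5 sodium acetate and captured on NeutrAvidin. Product is tagged with phosphine-FLAG, detected by anti-FLAG-HRP/TMB at A450, normalized to the parent peptide after Ala-peptide background subtraction. Data are from 3 experiments, each in triplicate.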

[2] = substrate: CC[C@H](C)[C@H](NC(=O)[C@H](C)N)C(=O)N1CCC[C@H]1C(=O)N[C@H](C(=O)N[C@@H](CO)C(=O)N[C@@H](CCCNC(=N)N)C(=O)N[C@@H](C)C(=O)N[C@@H](CCC(=O)O)C(=O)N[C@@H](CCCCN)C(=O)O)C(C)C; assay: (§1) Binding affinity to human OGT expressed in Escherichia coli […] cells by azido-ELISA
In short: (§2)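 Km is derived from the azido-ELISA using Ni-purified human OGT expressed in E. coli BL21(DE3), with UDP-GlcNAz as donor, MgCl2 and β-mercaptoethanol, incubated at 37 °C. Biotinylated peptide product is captured on NeutrAvidin, Staudinger-tagged with phosphine-FLAG (0.2 mM, 2 h, 37 °C), and quantified by anti-FLAG-HRP with TMB at 450 nm.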

[3] = substrate: CC[C@H](C)[C@H](NC(=O)[C@H](C)N)C(=O)N1CCC[C@H]1C(=O)N[C@H](C(=O)N[C@@H](CO)C(=O)N[C@@H](CCCNC(=N)N)C(=O)N[C@@H](CCC(=O)O)C(=O)N[C@@H](CCC(=O)O)C(=O)N[C@@H](CCCCN)C(=O)O)C(C)C; assay: as §1; in short: as §2
[4] = substrate: CC[C@H](C)[C@H](NC(=O)[C@H](C)N)C(=O)N1CCC[C@H]1C(=O)N[C@H](C(=O)N[C@@H](CO)C(=O)N[C@@H](CCCNC(=N)N)C(=O)N1CCC[C@H]1C(=O)N[C@@H](CCC(=O)O)C(=O)N[C@@H](CCCCN)C(=O)O)C(C)C; assay: as §1; in short: as §2

Activity [1] | Molecule | other results
5 | CC[C@H](C)[C@H](NC(=O)[C@H](C)N)C(=O)N1CCC[C@H]1C(=O)N[C@H](C(=O)N[C@@H](CO)C(=O)N[C@@H](CCCNC(=N)N)C(=O)N[C@@H](C)C(=O)N[C@@H](CCC(=O)O)C(=O)N[C@@H](CCCCN)C(=O)O)C(C)C (H-AIPVSRAEK-OH) | 
0.6 | CC[C@H](C)[C@H](NC(=O)[C@H](C)N)C(=O)N1CCC[C@H]1C(=O)N[C@H](C(=O)N[C@@H](CO)C(=O)N[C@@H](CCCNC(=N)N)C(=O)N[C@@H](CCC(=O)O)C(=O)N[C@@H](C)C(=O)N[C@@H](CCCCN)C(=O)O)C(C)C (H-AIPVSREAK-OH) | 
1 | CC[C@H](C)[C@H](NC(=O)[C@H](C)N)C(=O)N1CCC[C@H]1C(=O)N[C@H](C(=O)N[C@@H](CO)C(=O)N[C@@H](CCCNC(=N)N)C(=O)N[C@@H](CCC(=O)O)C(=O)N[C@@H](CCC(=O)O)C(=O)N[C@@H](CCCCN)C(=O)O)C(C)C (H-AIPVSREEK-OH) | 
0.1 | CC[C@H](C)[C@H](NC(=O)[C@H](CCC(=O)O)NC(=O)[C@H](CCCNC(=N)N)NC(=O)[C@H](CO)NC(=O)[C@@H](NC(=O)[C@@H]1CCCN1C(=O)[C@@H](NC(=O)[C@H](C)N)[C@@H](C)CC)C(C)C)C(=O)N[C@@H](CCCCN)C(=O)O (H-AIPVSREIK-OH) | 
0.3 | CC[C@H](C)[C@H](NC(=O)[C@H](C)N)C(=O)N1CCC[C@H]1C(=O)N[C@H](C(=O)N[C@@H](CO)C(=O)N[C@@H](CCCNC(=N)N)C(=O)N[C@@H](CCC(=O)O)C(=O)N1CCC[C@H]1C(=O)N[C@@H](CCCCN)C(=O)O)C(C)C (H-AIPVSREPK-OH) | 
0.2 | CC[C@H](C)[C@H](NC(=O)[C@H](C)N)C(=O)N1CCC[C@H]1C(=O)N[C@H](C(=O)N[C@@H](CO)C(=O)N[C@@H](CCCNC(=N)N)C(=O)N[C@@H](CCC(=O)O)C(=O)N[C@@H](CCCNC(=N)N)C(=O)N[C@@H](CCCCN)C(=O)O)C(C)C (H-AIPVSRERK-OH) | 
4.7 | CC[C@H](C)[C@H](NC(=O)[C@H](C)N)C(=O)N1CCC[C@H]1C(=O)N[C@H](C(=O)N[C@@H](CO)C(=O)N[C@@H](CCCNC(=N)N)C(=O)N1CCC[C@H]1C(=O)N[C@@H](CCC(=O)O)C(=O)N[C@@H](CCCCN)C(=O)O)C(C)C (H-AIPVSRPEK-OH) | 
0.6 | CC[C@H](C)[C@H](NC(=O)[C@H](C)N)C(=O)N1CCC[C@H]1C(=O)N[C@H](C(=O)N[C@@H](CO)C(=O)N[C@@H](CCCNC(=N)N)C(=O)N[C@@H](CCCNC(=N)N)C(=O)N[C@@H](CCC(=O)O)C(=O)N[C@@H](CCCCN)C(=O)O)C(C)C (H-AIPVSRREK-OH) | 
0.2 | CC[C@H](C)[C@H](NC(=O)[C@H](C)N)C(=O)N[C@@H](CCCNC(=N)N)C(=O)N[C@H](C(=O)N[C@@H](CO)C(=O)N[C@@H](CCCNC(=N)N)C(=O)N[C@@H](CCC(=O)O)C(=O)N[C@@H](CCC(=O)O)C(=O)N[C@@H](CCCCN)C(=O)O)C(C)C (H-AIRVSREEK-OH) | 
0.1 | CC(C)[C@H](NC(=O)[C@@H]1CCCN1C(=O)[C@@H]1CCCN1C(=O)[C@H](C)N)C(=O)N[C@@H](CO)C(=O)N[C@@H](CCCNC(=N)N)C(=O)N[C@@H](CCC(=O)O)C(=O)N[C@@H](CCC(=O)O)C(=O)N[C@@H](CCCCN)C(=O)O (H-APPVSREEK-OH) | 
0 | CC(C)[C@H](NC(=O)[C@@H]1CCCN1C(=O)[C@H](CCCNC(=N)N)NC(=O)[C@H](C)N)C(=O)N[C@@H](CO)C(=O)N[C@@H](CCCNC(=N)N)C(=O)N[C@@H](CCC(=O)O)C(=O)N[C@@H](CCC(=O)O)C(=O)N[C@@H](CCCCN)C(=O)O (H-ARPVSREEK-OH) | 
1 | CC[C@H](C)[C@H](NC(=O)[C@@H](N)CCC(=O)O)C(=O)N1CCC[C@H]1C(=O)N[C@H](C(=O)N[C@@H](CO)C(=O)N[C@@H](CCCNC(=N)N)C(=O)N[C@@H](CCC(=O)O)C(=O)N[C@@H](CCC(=O)O)C(=O)N[C@@H](CCCCN)C(=O)O)C(C)C (H-EIPVSREEK-OH) | 
1.6 | CC[C@H](C)[C@H](N)C(=O)N[C@H](C(=O)N1CCC[C@H]1C(=O)N[C@H](C(=O)N[C@@H](CO)C(=O)N[C@@H](CCCNC(=N)N)C(=O)N[C@@H](CCC(=O)O)C(=O)N[C@@H](CCC(=O)O)C(=O)N[C@@H](CCCCN)C(=O)O)C(C)C)[C@@H](C)CC (H-IIPVSREEK-OH) | 
1.8 | CC[C@H](C)[C@H](NC(=O)[C@@H]1CCCN1)C(=O)N1CCC[C@H]1C(=O)N[C@H](C(=O)N[C@@H](CO)C(=O)N[C@@H](CCCNC(=N)N)C(=O)N[C@@H](CCC(=O)O)C(=O)N[C@@H](CCC(=O)O)C(=O)N[C@@H](CCCCN)C(=O)O)C(C)C (H-PIPVSREEK-OH) | 
2 | CC[C@H](C)[C@H](NC(=O)[C@@H](N)CCCNC(=N)N)C(=O)N1CCC[C@H]1C(=O)N[C@H](C(=O)N[C@@H](CO)C(=O)N[C@@H](CCCNC(=N)N)C(=O)N[C@@H](CCC(=O)O)C(=O)N[C@@H](CCC(=O)O)C(=O)N[C@@H](CCCCN)C(=O)O)C(C)C (H-RIPVSREEK-OH) | 
 | UDP-N-acetylglucosamine--peptide N-acetylglucosaminyltransferase 110 kDa subunit (Homo sapiens), O15294 (protein) MASSVGNVADSTEPTKRMLSFQGLAELAHREYQAGDFEAAERHCMQLWRQEPDNTGVLLLLSSIHFQCRRLDRSAHFSTLAIKQNPLLAEAYSNLGNVYKERGQLQEAIEHYRHALRLKPDFIDGYINLAAALVAAGDMEGAVQAYVSALQYNPDLYCVRSDLGNLLKALGRLEEAKACYLKAIETQPNFAVAWSNLGCVFNAQGEIWLAIHHFEKAVTLDPNFLDAYINLGNVLKEARIFDRAVAAYLRALSLSPNHAVVHGNLACVYYEQGLIDLAIDTYRRAIELQPHFPDAYCNLANALKEKGSVAEAEDCYNTALRLCPTHADSLNNLANIKREQGNIEEAVRLYRKALEVFPEFAAAHSNLASVLQQQGKLQEALMHYKEAIRISPTFADAYSNMGNTLKEMQDVQGALQCYTRAIQINPAFADAHSNLASIHKDSGNIPEAIASYRTALKLKPDFPDAYCNLAHCLQIVCDWTDYDERMKKLVSIVADQLEKNRLPSVHPHHSMLYPLSHGFRKAIAERHGNLCLDKINVLHKPPYEHPKDLKLSDGRLRVGYVSSDFGNHPTSHLMQSIPGMHNPDKFEVFCYALSPDDGTNFRVKVMAEANHFIDLSQIPCNGKAADRIHQDGIHILVNMNGYTKGARNELFALRPAPIQAMWLGYPGTSGALFMDYIITDQETSPAEVAEQYSEKLAYMPHTFFIGDHANMFPHLKKKAVIDFKSNGHIYDNRIVLNGIDLKAFLDSLPDVKIVKMKCPDGGDNADSSNTALNMPVIPMNTIAEAVIEMINRGQIQITINGFSISNGLATTQINNKAATGEEVPRTIIVTTRSQYGLPEDAIVYCNFNQLYKIDPSTLQMWANILKRVPNSVLWLLRFPAVGEPNIQQYAQNMGLPQNRIIFSPVAPKEEHVRRGQLADVCLDTPLCNGHTTGMDVLWAGTPMVTMPGETLASRVAASQLTCLGCLELIAKNRQEYEDIAVKLGTDLEYLKKVRGKVWKQRISSPLFNTKQYTMELERLYLQMWEHYAAGNKPDHMIKPVEVTESA | Km [2]: 0.5 µM; Km [3]: 8.7 µM; Km [4]: 0.8 µM
